# Published values of several laboratories.
# Lines come from different studies, so protocols differ.
SMILES,tested on,test,test system,setting,measurement,value
CCOC(=O)c1c(NCCO)c2c([nH]c1=O)CCC2,Human immunodeficiency virus 1,"viral replication, inhibitor",IIIB,72 h,EC50,> 100000 nM
CC(=O)ON=C1C=CC(=C(C#N)c2ccccc2)C=C1,HDF-1,"cell growth or viability, MTT",,72 h,IC50,24 µg/mL
O=[N+]([O-])c1cn2c(n1)OC[C@@H](OCc1ccc(OC(F)(F)F)cc1)C2,Mycobacterium marinum,microbial growth,,,MIC90,50 µM
CC(C)(C#Cc1ccc(-c2ccc(Cl)c3c(NS(C)(=O)=O)nn(CC(F)(F)F)c23)c([C@H](CC2CCCC2)NC(=O)Cn2nc(C(F)(F)F)c3c2C(F)(F)[C@@H]2C[C@H]32)n1)S(C)(=O)=O,Human immunodeficiency virus 1,"viral replication, inhibitor",,,EC50,0.073 nM
[NH2][Pt]([NH2])([Cl])[Cl],HCC4006,"cell growth or viability, MTT",,48 h,IC50,182 µM
O=c1[nH]ncc(NN=Cc2cn(-c3ccccc3)nc2-c2cc3ccccc3oc2=O)c1Cl,CCRF-CEM,cell growth or viability,,48 h,CC50,36.2 µM
Cc1cc(/C=C/C#N)cc(C)c1Nc1ccnc(Nc2ccc(C#N)cc2)n1,Human immunodeficiency virus 1,"viral replication, inhibitor","TZM-bl, IIIB",48 h,EC50,0.89 nM
CCOC(=O)c1c(NCCCCN)c2c([nH]c1=O)CCC2,Human immunodeficiency virus 1,"viral replication, inhibitor",IIIB,72 h,EC50,> 100000 nM
CC(C)(C#Cc1ccc(-c2ccc(Cl)c3c(NS(C)(=O)=O)nn(CC(F)(F)F)c23)c([C@H](Cc2cc(F)cc(F)c2)NC(=O)Cn2nc(C(F)(F)F)c3c2C(F)(F)[C@@H]2C[C@H]32)n1)S(C)(=O)=O,Human immunodeficiency virus 1,"viral replication, inhibitor",,,EC50,0.19 nM
CCOC(=O)c1c(NCCCN)c2c([nH]c1=O)CCC2,Human immunodeficiency virus 1,"viral replication, inhibitor",IIIB,72 h,EC50,> 100000 nM
Cc1nc(Nc2ncc(C(=O)Nc3c(C)cccc3Cl)s2)cc(N2CC[C@H](O)C2)n1,CCRF-CEM,"cell growth or viability, ATP luminescence",,72 h,IC50,> 10 µM
CC(C)(C#Cc1ccc(-c2ccc(Cl)c3c(NS(C)(=O)=O)nn(CC(F)(F)F)c23)c([C@@H](CC2CC2)NC(=O)Cn2nc(C(F)(F)F)c3c2C(F)(F)[C@@H]2C[C@H]32)n1)S(C)(=O)=O,Human immunodeficiency virus 1,"viral replication, inhibitor",,,EC50,3.8 nM
C=CCCCNc1c2c([nH]c(=O)c1C(=O)OCC)CCC2,Human immunodeficiency virus 1,"viral replication, inhibitor",IIIB,72 h,EC50,45400 nM
